Source: paper PMC10975593 (ACS Omega, 2024)
Like-named read-outs stand apart in the source and are kept apart here.

Key:
A549 cancer cell line [1] = experiment: MTT assay; type: cell-based; settings: for IC50 / inhibition at 100 µM: Homo sapiens, A549, 72 h; for inhibition at 100 µM: read-out: experimental % of inhibition on A549 cancer cell line
Procedure, shortened: (§1)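 A549 in DMEM and MCF-7 in RPMI, each with 10% heat-inactivated FBS, 1% penicillin/streptomycin and 2 mmol/L glutamine at 37 °C, 5% CO2. Seeded at 2000 (A549) or 10,000 (MCF-7) cells/well and attached 24 h. Then 72 h with test compound at varying concentrations. MTT (5 mg/mL stock) added for 4 h at 37 °C, formazan dissolved in DMSO, absorbance read at 450/540 nm. Triplicates in three separate experiments.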

A549 cancer cell line [2] = settings: cited from earlier work
Fibro cell line = experiment: % inhibition on normal cell line; type: cell-based; settings: for inhibition at 10 µM: read-out: %inhibition at 10 μM; for inhibition at 100 µM: read-out: %inhibition at 100 μM
PI3Kγ enzyme = PI3Kγ enzyme (Homo sapiens, UniProt P48736); experiment: Adapta universal kinase assay, anti-PI3Kγ activity; type: biochemical
PI3Kγ enzyme, sequence (P48736 whole entry): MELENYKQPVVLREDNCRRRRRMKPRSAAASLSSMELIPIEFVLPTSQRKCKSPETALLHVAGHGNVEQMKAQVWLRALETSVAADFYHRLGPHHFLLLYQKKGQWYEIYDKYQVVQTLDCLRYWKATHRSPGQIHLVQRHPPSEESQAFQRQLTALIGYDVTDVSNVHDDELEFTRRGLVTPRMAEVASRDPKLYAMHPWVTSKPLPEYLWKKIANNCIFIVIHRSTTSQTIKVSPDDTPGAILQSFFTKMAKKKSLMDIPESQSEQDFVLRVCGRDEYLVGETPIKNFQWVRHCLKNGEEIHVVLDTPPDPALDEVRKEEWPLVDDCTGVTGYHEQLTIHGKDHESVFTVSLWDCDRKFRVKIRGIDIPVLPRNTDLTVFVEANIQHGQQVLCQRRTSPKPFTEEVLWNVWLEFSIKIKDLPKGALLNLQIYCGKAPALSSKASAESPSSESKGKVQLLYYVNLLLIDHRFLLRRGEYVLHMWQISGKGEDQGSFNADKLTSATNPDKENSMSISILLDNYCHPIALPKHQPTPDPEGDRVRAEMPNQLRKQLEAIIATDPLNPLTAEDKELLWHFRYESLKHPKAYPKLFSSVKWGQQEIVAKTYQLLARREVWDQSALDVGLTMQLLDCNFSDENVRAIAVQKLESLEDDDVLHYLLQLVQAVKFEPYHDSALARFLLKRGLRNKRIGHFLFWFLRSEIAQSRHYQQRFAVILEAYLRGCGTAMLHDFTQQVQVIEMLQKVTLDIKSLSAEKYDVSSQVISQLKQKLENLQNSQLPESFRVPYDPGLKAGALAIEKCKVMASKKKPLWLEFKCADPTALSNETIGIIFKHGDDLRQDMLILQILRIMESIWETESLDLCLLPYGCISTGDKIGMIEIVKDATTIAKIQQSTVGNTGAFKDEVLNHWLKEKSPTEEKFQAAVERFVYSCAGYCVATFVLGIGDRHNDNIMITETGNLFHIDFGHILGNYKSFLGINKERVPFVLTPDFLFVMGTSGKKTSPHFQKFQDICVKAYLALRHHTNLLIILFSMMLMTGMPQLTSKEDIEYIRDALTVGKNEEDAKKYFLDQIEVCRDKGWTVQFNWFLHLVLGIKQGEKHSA
Procedure, shortened: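 Adapta ADP-detection TR-FRET immunoassay with test compound at 100 μM. The kinase reaction runs 60 min. It is then stopped by a detection solution of EDTA, europium-labelled anti-ADP antibody and Alexa Fluor 647-labelled ADP tracer. ADP formed displaces the tracer and lowers the TR-FRET signal. ADP formation is calculated from the emission ratio.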

Escherichia coli = experiment: Disc diffusion antimicrobial test; type: cell-based; settings: 24 h; for zone of inhibition at 100 µg/mL: Escherichia coli, read-out: zone of inhibition (diameter of inhibition)
Procedure, shortened: (§2)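 Disc diffusion on nutrient agar, test compound at 100 μg/mL with DMSO as solvent. Plates incubated at 37 °C for 24 h after inoculation, then zone of inhibition measured and compared with standards. Controls were DMSO, amoxicillin, ciprofloxacin and tetracycline.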

Staphylococcus aureus = experiment: Disc diffusion antimicrobial test; type: cell-based; settings: 24 h; for zone of inhibition at 100 µg/mL: Staphylococcus aureus, read-out: zone of inhibition (diameter of inhibition)
Procedure, shortened: as §2

MCF-7 cancer cell line = experiment: MTT assay; type: cell-based
Procedure, shortened: as §1

[3] = read-out: % of inhibition (mean) against PI3Kγ enzyme
[4] = read-out: % of inhibition against PI3Kγ enzyme, point 1
[5] = read-out: % of inhibition against PI3Kγ enzyme, point 2

Molecule | inhibition at 100 µM (A549 cancer cell line [1]) [%] | inhibition at 10 µM (Fibro cell line) [%] | inhibition at 100 µM (Fibro cell line) [%] | inhibition at 100 µM (PI3Kγ enzyme; [3]) [%] | inhibition at 100 µM (PI3Kγ enzyme; [4]) [%] | inhibition at 100 µM (PI3Kγ enzyme; [5]) [%] | zone of inhibition at 100 µg/mL (Escherichia coli) [mm] | zone of inhibition at 100 µg/mL (Staphylococcus aureus) [mm] | also measured
COc1cccc2c1C(=O)c1c(O)c3c(c(O)c1C2=O)C[C@@](O)(C(=O)CO)C[C@@H]3O[C@H]1C[C@H](N)[C@H](O)[C@H](C)O1 [Doxorubicin, reference compound] | 82.2 | – | – | – | – | – | – | – | IC50 (A549 cancer cell line [1]): 16.6 µM; IC50 (A549 cancer cell line [2]; read-out: reported IC50 against A549): 0.071 µM
NS(=O)(=O)c1ccc(NCC(=O)Nc2nc3ccccc3s2)cc1 [OMS6, N-(1,3-benzothiazol-2-yl)-2-(4-sulfamoylanilino)acetamide] | 39.6 | 1.52 | 62.7 | 13 | 3 | 22 | 0 | 0 | –
O=C(CN1CCN(c2ccc([N+](=O)[O-])cc2)CC1)Nc1nc2ccccc2s1 [OMS11, N-(1,3-benzothiazol-2-yl)-2-[4-(4-nitrophenyl)piperazin-1-yl]acetamide] | 22 | 21.3 | 19.2 | 3 | 6 | 0 | 0 | 0 | –
N-(benzo[d]thiazol-2-yl)-2-(4-(2-oxo-2-(piperazin-1-yl)ethyl)piperazin-1-yl)acetamide [OMS15] | – | – | – | – | – | – | – | – | %inhibition at 10 μM (Fibro cell line; Fibro cell line (normal), 10 μM): 34.8%; %inhibition at 100 μM (Fibro cell line; Fibro cell line (normal), 100 μM): 70%; % of inhibition against PI3Kγ enzyme, point 1 (PI3Kγ enzyme; 100 μM): 0%; % of inhibition against PI3Kγ enzyme, point 2 (PI3Kγ enzyme; 100 μM): 0%; % of inhibition (mean) against PI3Kγ enzyme (PI3Kγ enzyme; 100 μM, mean of 2 trials): 0%; experimental % of inhibition on MCF-7 cancer cell line (MCF-7 cancer cell line; 100 μM, 72 h, MTT): –23.63%; zone of inhibition (diameter of inhibition) (Escherichia coli; disc diffusion, 100 μg/mL, E. coli): 0 mm; zone of inhibition (diameter of inhibition) (Staphylococcus aureus; disc diffusion, 100 μg/mL, S. aureus): 0 mm; experimental % of inhibition on A549 cancer cell line (A549 cancer cell line [1]; 100 μM, 72 h, MTT): 56.69%
O=C(CN1CCN(c2ccccc2O)CC1)Nc1nc2ccccc2s1 [OMS12, N-(1,3-benzothiazol-2-yl)-2-[4-(2-hydroxyphenyl)piperazin-1-yl]acetamide] | 48.5 | 24.3 | 22.2 | 16 | 28 | 4 | 0 | 20 | –
O=C(CNc1ccc(I)cc1)Nc1nc2ccccc2s1 [OMS4, N-(1,3-benzothiazol-2-yl)-2-(4-iodoanilino)acetamide] | -2.32 | 1.32 | 27.6 | 0 | 0 | 0 | 0 | 10 | –
O=C(CNc1ccc(S(=O)(=O)Nc2ccccn2)cc1)Nc1nc2ccccc2s1 [OMS8, N-(1,3-benzothiazol-2-yl)-2-{4-[(pyridine-2-yl)sulfamoyl]anilino}acetamide] | 11.2 | 8.62 | 43.3 | 0 | 0 | 0 | 0 | 0 | –
O=C(CN1CCOCC1)Nc1nc2ccccc2s1 [OMS9, N-(1,3-benzothiazol-2-yl)-2-(morpholin-4-yl)acetamide] | 17.2 | 11.8 | 3.11 | 2 | 0 | 3 | 0 | 0 | –
O=C(CN1CCN(CC(=O)Nc2nc3ccccc3s2)CC1)Nc1nc2ccccc2s1 [OMS16, 2,2′-(piperazine-1,4-diyl)bis(N-(benzo[d]thiazol-2-yl)acetamide)] | 56.6 | 53.8 | 70.1 | 1 | 2 | 0 | 0 | 0 | –
O=C(CNc1ccc(F)cc1)Nc1nc2ccccc2s1 [OMS3, N-(1,3-benzothiazol-2-yl)-2-(4-fluoroanilino)acetamide] | 2.8 | 10.3 | 63.8 | 24 | 20 | 28 | 0 | 15 | –
CNC(=O)c1cc(Oc2ccc(NC(=O)Nc3ccc(Cl)c(C(F)(F)F)c3)cc2)ccn1 [Sorafenib, reference compound] | – | 10.7 | 26.3 | – | – | – | – | – | –
N=C(N)NS(=O)(=O)c1ccc(NCC(=O)Nc2nc3ccccc3s2)cc1 [OMS7, N-(1,3-benzothiazol-2-yl)-2-[4-(carbamimidoylsulfamoyl)anilino]acetamide] | -3.59 | 1.88 | 16.4 | 25 | 29 | 22 | 0 | 0 | –
O=C(CNC1CCCCC1)Nc1nc2ccccc2s1 [OMS1, N-(1,3-benzothiazol-2-yl)-2-(cyclohexylamino)acetamide] | 1.72 | 0.85 | 13 | 47 | 54 | 40 | 0 | 22 | –
CN(C)C1CCN(C(=O)c2ccc(NC(=O)Nc3ccc(-c4nc(N5CCOCC5)nc(N5CCOCC5)n4)cc3)cc2)CC1 [Gedatolisib, reference compound] | – | – | – | – | – | – | – | – | IC50 (MCF-7 cancer cell line; Homo sapiens, MCF7, 72 h): 13.1 µM; IC50 (A549 cancer cell line [1]): 16.5 µM; IC50 (A549 cancer cell line [2]; read-out: reported IC50): 9.05 µM
O=C(CN1CCN(c2cccc(O)c2)CC1)Nc1nc2ccccc2s1 [OMS10, N-(1,3-benzothiazol-2-yl)-2-[4-(3-hydroxyphenyl)piperazin-1-yl]acetamide] | 38.1 | 15.9 | 44.1 | 2 | 3 | 0 | 0 | 11 | –
CC1(C)S[C@@H]2[C@H](NC(=O)[C@H](N)c3ccc(O)cc3)C(=O)N2[C@H]1C(=O)O [Amoxicillin, reference compound] | – | – | – | – | – | – | – | 22 | –
O=C(CN1CCN(c2ccccn2)CC1)Nc1nc2ccccc2s1 [OMS13, N-(1,3-benzothiazol-2-yl)-2-[4-(pyridin-2-yl)piperazin-1-yl]acetamide] | 26.9 | 21.1 | 13.8 | 3 | -2 | 8 | 0 | 0 | –
